N-glyco inh: N-linked glycosylation inhibition; D54 ERlucT glycosylation luciferase reporter, 24 h; percent of 100 nM tunicamycin response; reporter increase, % at 12.5 µM; 0.23% of 360,000 active; AID 588692;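 active = mean luciferase reporter signal, scaled so untreated is 0 and the glycosylation-blocking control 100, at or above a set limit in every replicate; inconclusive = mean reaches the limit but not every replicate does; inactive = mean below the limit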;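 also: luciferase carries N-glycosylation sites so blocking glycosylation raises the light; 0% = median of neutral control wells and 100% = median of 100 nM tunicamycin wells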
MLL AF4-AF9 inh: inhibitors of human MLL-AF4/AF9 interaction. 0.47% of 350,000 active. inhibition, % at 10 µM. P42568. AlphaScreen, biotin-AF4 peptide binding to FLAG-AF9. AID 651704;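 active = every replicate reaching a set inhibition limit, whatever the replicate mean, cut at about 25% in these data; inconclusive = mean inhibition reaches that limit but some replicates miss it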;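 also: 0% = plate neutral control median and 100% = total signal loss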
Target sequence (P42568 whole entry, looked up): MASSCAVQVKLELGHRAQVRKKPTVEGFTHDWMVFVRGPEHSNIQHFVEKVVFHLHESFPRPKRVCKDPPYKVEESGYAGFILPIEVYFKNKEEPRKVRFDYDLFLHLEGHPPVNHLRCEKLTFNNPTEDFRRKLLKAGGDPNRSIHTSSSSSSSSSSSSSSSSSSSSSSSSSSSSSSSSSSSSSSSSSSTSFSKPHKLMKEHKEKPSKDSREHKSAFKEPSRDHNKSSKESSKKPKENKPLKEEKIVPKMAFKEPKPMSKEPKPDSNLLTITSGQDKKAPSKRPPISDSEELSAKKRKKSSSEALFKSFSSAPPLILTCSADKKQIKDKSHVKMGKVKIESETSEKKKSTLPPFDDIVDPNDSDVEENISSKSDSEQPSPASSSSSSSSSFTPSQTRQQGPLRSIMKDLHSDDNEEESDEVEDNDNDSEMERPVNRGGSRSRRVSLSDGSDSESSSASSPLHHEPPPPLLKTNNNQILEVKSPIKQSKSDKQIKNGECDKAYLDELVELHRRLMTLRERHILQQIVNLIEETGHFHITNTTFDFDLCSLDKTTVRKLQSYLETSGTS
Env fusion inh: blocks HIV Env-driven cell-cell fusion; HeLa-JRFL Env/CEM21 cell fusion, luciferase; inhibition, % at 12.3 µM; 1.1% of 360,000 active;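 active = mean replicate inhibition score of at least 50 and every replicate individually at or above 50; inconclusive = only one of the two criteria met; inactive = mean below 50 and not all replicates reaching 50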;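 also: 0% = plate neutral controls and 100% = maraviroc near 300 nM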
PAX8 inh HTS: inhibitors of PAX8 transcriptional activity in RMG-I cells | 1.2% of 360,000 active | RMG-I TPO-luciferase reporter, SteadyGlo, 24 h | inhibition, % at 12.6 µM;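 active = mean replicate inhibition at least 60% with every replicate also reaching 60%; inconclusive = only one of the two criteria is met; inactive = mean below 60% and not all replicates reaching 60%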;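 also: luciferase light reporting Pax8 driven TPO promoter activity; plate controls were median of neutral control wells for no effect and mitoxantrone controls for full effect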
FN deposition inh: fibronectin deposition inhibition | AH1F fibroblasts, Alexa488-fibronectin deposition fluorescence, overnight | inhibition, % at 12.6 µM | 0.086% of 350,000 active | AID 743247;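 active = mean inhibition across replicates of 30% or more, regardless of how many single replicates reach that level; inconclusive = mean under 30% yet at least half of replicates reach 30%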;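 also: positive control wells lacked labelled fibronectin entirely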
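Assay system: AH1F fibroblast monolayer, labelled fibronectin deposition. Amount: 10000 cells per well. Also added: labelled fibronectin 24 nM. Compound: single-point pinned compound. Incubation: cell attachment 1 h, compound and FN exposure overnight. Detection: fluorescence after three HBSS washes, excitation 485 nm, emission 525 nm. Read-out: inhibition of fibronectin deposition signal.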
EWS-Fli block: inhibitors of EWS/Fli oncoprotein transcriptional activity; inhibition, % at 12.6 µM; AID 651661; 0.67% of 350,000 active; A673 NR0B1-luciferase reporter, viability-normalised;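 active = mean inhibition of at least 50% after viability correction, with every replicate also passing that limit; inconclusive = mean reaches 50% but only one of two replicates passes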;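 also: firefly luciferase signal divided by Alamar Blue viability fluorescence both relative to DMSO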
The depositor's hits bear a star; u = inconclusive; x = no result given; [ ] = remark or other dose. The list is not random: actives were taken first. Their share in the collection is about 2.5%.

SMILES	N-glyco inh	MLL AF4-AF9 inh	Env fusion inh	PAX8 inh HTS	FN deposition inh	EWS-Fli block
Cc1noc(C)c1S(=O)(=O)Nc1ccc2c(c1)C(=O)N([C@H](C)CO)C[C@H](C)[C@H](CN(C)Cc1ccc(C(F)(F)F)cc1)OCCCC[C@H](C)O2	x	2.9	1.8[16.7 µM]	74.4*	x	x
N#Cc1cccc(-c2ccc3c(c2)[C@H]2[C@H](CCN2C(=O)C2CCCCC2)[C@H](CO)N3)c1	x	-5.6	x	65.8*	14.5	11.9
CCOc1ccc2ccccc2c1/C=N/NC(=O)c1cc(C)[nH]n1	2.8	1.9	-7.0	-18.7	-2.7	-4.1
O=C(C[C@@H]1CC[C@@H]2[C@H](COC[C@@H](O)CN2C(=O)Nc2ccc(Cl)c(Cl)c2)O1)NCc1ccc(Cl)c(Cl)c1	x	-0.5	x	73.8*	12.2	7.6
Cn1c(=O)[nH]c(=O)c2c1nc(SCC(N)=O)n2Cc1cccc(Br)c1	26.6*	-4.6	12.6	-5.8	10.4	26.4
O=C(c1ccccn1)N1CC(=O)N2[C@H](C1)[C@H](c1ccc(C#Cc3ccccc3)cc1)[C@@H]2CO	x	0.5	x	x	x	2.2
C=CCNC(=O)C1CCC(CNc2nc(=S)[nH]c3ccccc23)CC1 (stereo not given)	5.1	-2.2	4.5	10.3	-1.2	10.6
COc1ccc2c3c(n(C)c2c1)[C@H](CO)N(C(=O)NC(C)C)CC31CCN(CC2CC2)CC1	x	11.2	x	12.0	x	1.3
Fc1ccc(-n2cc(-c3ccccc3)c3c(N4CCOCC4)ncnc32)cc1	-2.2	4.1	39.0	38.3	-13.7	2.0
FC(F)Sc1ccc(-n2cc(-c3ccc(Cl)cc3)[n+]3c2CCC3)cc1	5.3	x	-10.6	38.9	-0.4	x
C[C@@H]1CN([C@@H](C)CO)C(=O)Cc2cc(NC(=O)CCCN(C)C)ccc2O[C@H]1CN(C)Cc1ccc(Oc2ccccc2)cc1	x	38.6*	10.7[16.7 µM]	38.5	x	6.0
Cc1c(CCC(=O)O)c(=O)oc2cc3oc4c(c3cc12)CCCC4	-0.9	-1.6	32.6	-31.8	2.2	56.7*
C[C@H](CO)N1C[C@H](C)[C@@H](CN(C)Cc2ccc(Oc3ccccc3)cc2)Oc2ccc(N(C)C)cc2CC1=O	x	71.7*	-2.9[16.7 µM]	36.1	1.5	6.6
COc1ccc(CN(C)C[C@@H]2OCCCC[C@@H](C)Oc3ccc(NC(=O)Nc4cccc5ccccc45)cc3C(=O)N([C@H](C)CO)C[C@H]2C)cc1	x	13.2	-13.2[16.7 µM]	41.9	x	66.9*
CS(=O)(=O)Nc1cccc2cccnc12	3.8	x	x	x	x	x
O=C(NCc1ccco1)c1ccc(Cn2c(=O)c3ccccc3n(Cc3cccc(F)c3)c2=O)cc1	-2.6	x	84.7*	x	-5.3	x
CN(CCc1cn[nH]c1)Cc1nc(C(c2ccccc2)c2ccccc2)no1	-2.5	2.9	-8.6	143.7*	-4.8	7.6
Cc1ccc(S(=O)(=O)N2CCC(=O)N(C(COCc3cccc(C(F)(F)F)c3)Cc3ccccc3)CC2)cc1 (stereo not given)	-7.0	-23.7	56.1*	9.2	-0.6	29.3
C[C@H](CO)N1C[C@H](C)[C@@H](CN(C)Cc2ccc3cccnc3c2)OCc2cn(nn2)CCCC1=O	x	x	x	-4.3	-0.4	0.6
Cc1ccc(C)c(NC(=O)COC(=O)c2cccc3c2C(=O)c2ccccc2C3=O)c1	-0.3	9.5	26.6	63.8*	-3.7	2.1
COc1ccc(CN(C(=O)Cc2c[nH]c3ccccc23)C(C(=O)NC2CCCCC2)c2ccc(C)o2)cc1 (stereo not given)	-7.6	x	108.6*	x	-2.3	x
C/C=C/c1ccc2c(c1)O[C@H](CN(C)C(=O)C1CC1)[C@@H](C)CN([C@H](C)CO)S2(=O)=O	x	x	9.2[16.7 µM]	x	1.3	-11.3
C[C@H]1CN([C@@H](C)CO)S(=O)(=O)c2ccc(C#CCN(C)C)cc2O[C@@H]1CN(C)Cc1ccccn1	x	0.5	-24.0[16.7 µM]	x	-0.1	8.6
COc1ccc(S(=O)(=O)N[C@@H]2CC[C@H](CC(=O)NCCc3ccncc3)O[C@H]2CO)cc1	x	-2.1	-5.8[16.7 µM]	-17.9	x	7.3
O=C(C1CCC(CNc2nc(=S)[nH]c3ccccc23)CC1)N1CCN(c2ccccn2)CC1 (stereo not given)	-3.2	x	65.4*	x	-1.8	x
SMILES	N-glyco inh	MLL AF4-AF9 inh	Env fusion inh	PAX8 inh HTS	FN deposition inh	EWS-Fli block
C[C@@H]1CCCCO[C@@H](CN(C)Cc2ccc(C(F)(F)F)cc2)[C@@H](C)CN([C@H](C)CO)C(=O)c2cc(NC(=O)Nc3ccc(C(F)(F)F)cc3)ccc2O1	x	x	-15.6[16.7 µM]	2.6	1.8	-18.1
N#C[C@@H]1[C@@H](c2ccc(-c3cccc(F)c3)cc2)[C@H](CO)N1C(=O)NC1CCCC1	x	-0.8	2.6[16.7 µM]	89.4*	2.2	7.8
CO[C@@H]1CN(C)C(=O)c2cc(NC(=O)C3CCC3)ccc2OC[C@@H](C)N(C(=O)c2ccccc2)C[C@H]1C	x	-0.9	x	15.2	6.0	-7.2
C[C@H](CO)N1C[C@H](C)[C@@H](CN(C)CC2CCCC2)Oc2cc(Br)ccc2S1(=O)=O	x	-0.5	8.9[16.7 µM]	10.1	-8.5	23.3
CC1=C/C(=C(/c2cc(C)c(O)c(Br)c2)c2ccccc2S(=O)(=O)O)C=C(Br)C1=O	-6.5	46.8*	24.7	76.7*	-1.3	-32.0
Cc1cccc(COCC(Cc2ccccc2)N2CCN(C(=O)c3ccc(Cl)c(Cl)c3)CCC2=O)c1 (stereo not given)	-2.1	-1.5	95.4*	7.2	17.9	17.6
Cc1ccccc1-c1ccc([C@H]2[C@H](CO)N3C(=O)CN(C(=O)c4ccncc4)C[C@@H]23)cc1	x	-0.3	x	-5.0	8.3	1.8
COc1ccc(NC(=O)Nc2ccc3c(c2)C(=O)N([C@H](C)CO)C[C@H](C)[C@H](CN(C)Cc2ccccc2)OCCCC[C@H](C)O3)cc1	x	7.6	73.9*[16.7 µM]	18.7	-4.8	14.0
COC(=O)c1ccc(Cn2cc(/C=C\[N+](=O)[O-])c3ccccc32)o1	0.8	2.9	-83.3	27.5	5.9	68.1*
Cc1nnc(-c2ccc(Oc3ccc(Cl)cc3)c([N+](=O)[O-])c2)o1	-3.3	-20.7	-5.8	-3.3	10.3	11.0
C[C@@H]1CN([C@H](C)CO)S(=O)(=O)c2ccc(-c3cccc(C#N)c3)cc2O[C@H]1CN(C)C(=O)C1CC1	x	0.6	5.7[16.7 µM]	x	8.8	-1.4
COc1ccc(S(=O)(=O)N(C)C[C@H]2Oc3c(NC(=O)Nc4ccc(C(F)(F)F)cc4)cccc3C(=O)N([C@H](C)CO)C[C@H]2C)cc1	x	-2.0	5.9[16.7 µM]	34.1	-17.3	-3.3
O=c1cc(O)c2sc(Nc3ccc(F)c(Cl)c3)nc2[nH]1	-1.9	-1.9	68.1*	73.7*	-0.2	27.8
COc1ccccc1NC(=O)C(C)NS(=O)(=O)c1ccccc1 (stereo not given)	1.7	x	x	x	x	x
C[C@@H]1CN([C@H](C)CO)C(=O)c2cc(NS(=O)(=O)c3ccc(Cl)cc3)ccc2O[C@@H](C)CCCCO[C@H]1CN(C)S(=O)(=O)c1ccc(Cl)cc1	x	x	-61.9[16.7 µM]	94.7*	-15.2	14.5
O=C(N/N=C/c1ccccc1)C(=O)N/N=C/c1ccccc1	-0.1	-1.1	3.4	-5.8	-10.3	-0.3
CCC(=O)Nc1ccc2c(c1)C(=O)N(C)[C@H]1CC[C@H](CC(=O)N3CCc4ccccc4C3)O[C@@H]1CO2	x	1.9	8.2[16.7 µM]	-32.1	-1.8	-5.9
O=C(NCC1CC1)[C@H]1[C@H](CO)[C@H]2Cn3c(cccc3=O)[C@@H]1N2C(=O)c1cccnc1	x	-4.8	x	x	x	-0.1
C[C@H](CO)N1C[C@H](C)[C@@H](CN(C)S(=O)(=O)c2ccccc2)OCCCC[C@H](C)Oc2ccc(NS(=O)(=O)c3cn(C)cn3)cc2C1=O	x	-1.9	-4.4[16.7 µM]	15.0	-10.1	2.9
Cc1ccccc1NC(=O)CSc1nc(N)c(C#N)c(-c2cccs2)c1C#N	-1.9	x	x	x	x	x
COc1ccc(N(C(=O)c2ccco2)C(C(=O)NC2CCCCC2)c2cccs2)cc1OC (stereo not given)	-2.9	x	x	x	x	x
